Assay type in all cases: ADME
Data set [1] in a line: The compound was tested for half life in presence of salicylate as additive (20 mM). Summed up: (§1)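 N-hydroxyacetaminophen at 1.5 mM initial, incubated at 37 °C in 0.2 M sodium phosphate pH 7.6, with each additive (20 mM) present before adding substrate. Aliquots were quenched in cold acetic acid (final pH ~3), or mixed with 10% FeCl3 in 0.9 M HCl and read at 540 nm. Remaining substrate was tracked by HPLC peak height (system A) or by the ferric assay. First-order disappearance gave the half-life.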

A short description of data set [2]: The compound was tested for half life in presence of thiosulphate as additive (20 mM). Summed up: as §1
Data set [3] can be described thus: The compound was tested for half life in presence of N-acetyl cysteine as additive (20 mM). Summed up:
as §1

Data set [4] can be described thus: The compound was tested for half life in presence of acetaminophen as additive (20 mM). In short, it runs like this: as §1
A short description of data set [5]: The compound was tested for half life in presence of ascorbic acid as additive (20 mM). Summed up:
as §1

Data set [6] is described as follows: The compound was tested for half life in presence of aspirin as additive (20 mM). Summed up: as §1
Data set [7] is described as follows: The compound was tested for half life in presence of control. Summed up: as §1
The nature of data set [8]: The compound was tested for half life in presence of cystamine as additive (20 mM). In short, it runs like this:
as §1

Data set [9] in a line: The compound was tested for half life in presence of cysteamine as additive (20 mM). Summed up: as §1
Data set [10] in a line: The compound was tested for half life in presence of cysteine as additive (20 mM). Summed up: as §1
The nature of data set [11]: The compound was tested for half life in presence of dithionite as additive (20 mM). Summed up:
as §1

Data set [12] can be described thus: The compound was tested for half life in presence of ethanol as additive (20 mM). In short, it runs like this:
as §1

A short description of data set [13]: The compound was tested for half life in presence of glycine as additive (20 mM). In short, it runs like this:
as §1

The nature of data set [14]: The compound was tested for half life in presence of lysine as additive (20 mM). In short, it runs like this:
as §1

A short description of data set [15]: The compound was tested for half life in presence of methionine as additive (20 mM). Summed up: as §1
Data set [16] can be described thus: The compound was tested for half life in presence of phenol as additive (20 mM). Summed up:
as §1

Data set [17] can be described thus: The compound was tested for half life in presence of pyrogallol as additive (20 mM). Summed up:
as §1

The nature of data set [18]: The compound was tested for half life in presence of p-Nitrosophenol as additive (20 mM). In short, it runs like this:
as §1

As to `CC(=O)N(O)c1ccc(O)cc1`, the half-life in data set [1] is 6.5 min; in data set [2], 31 min; in data set [3], 68 min; in data set [4] it was 33 min; in data set [5] it was 76 min; in data set [6], 6.4 min. Further, the half-life in data set [7] is 9.4 min; in [8], 43 min; in data set [9], 72 min; in [10] it was 78 min; in data set [11], 24 min; in [12] it was 6.7 min. Further, the half-life is 24 min in data set [13]; 23 min in [14]; 31 min in data set [15]; 14 min in data set [16]; 60 min in data set [17]; 17 min in data set [18].

The half-life is how long it takes for the measured level to halve.

The record behind these values is ChEMBL document CHEMBL1121409, “Mechanism of decomposition of N-hydroxyacetaminophen, a postulated toxic metabolite of acetaminophen” (J Med Chem, 1980).
